Hit rate of the full screen: of about 24,000 compounds, fewer than 10 were called active. Rule as the data show it: active = caspase activation above about 5.9%; inconclusive = no clear call, values can overlap the other calls; inactive = below about 2.2%. Only a sample is shown.

This assay can be described thus: A1 inhibitors via caspase activation, primary screen, cell-based, luminescence, HTS, two replicates (AID 2465). The settings on record: MEF A1-2A-BIM cells, caspase-Glo luminescence, 3 h; hits give high values; percent of clofoctol response, DMSO zero; concentration not given here. Put shortly:
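Material: A1-2A-BIM-expressing MEF cells. Buffer or medium: RPMI-1640 plus 10% FBS. Incubation: cells settled overnight, compound exposure 3 h at 37 °C, 5% CO2. Signal: Caspase-Glo 3/7 luminescence, 1 h at room temperature.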
Consider `C[C@@H]1CCCCO[C@H](CN(C)Cc2ccc3c(c2)OCO3)[C@H](C)CN([C@@H](C)CO)C(=O)c2cc(NS(=O)(=O)c3cn(C)cn3)ccc2O1`, for which the caspase activation is -0.23% (inactive).
As for `Cc1ccc(S(=O)(=O)Nc2ccc3c(c2)C(=O)N([C@H](C)CO)C[C@@H](C)[C@H](CN(C)C(=O)Nc2ccc(C(F)(F)F)cc2)OCCCC[C@H](C)O3)cc1`, the figure is -0.505% (inactive).
As for `COc1ccc(CN(C)C[C@@H]2Oc3ccc(NS(=O)(=O)c4ccc(F)cc4)cc3C(=O)N([C@@H](C)CO)C[C@@H]2C)cc1`, the figure is -0.363% (inactive).
On to `C[C@H]1CN([C@@H](C)CO)C(=O)c2cccc(NS(=O)(=O)c3ccc(Cl)cc3)c2O[C@H]1CN(C)S(=O)(=O)c1ccc(Cl)cc1`, for which the caspase activation was -1.18% (inactive).
With `Cc1ccc(S(=O)(=O)N(C)C[C@@H]2Oc3ccc(NC(=O)Cc4cn(C)c5ccccc45)cc3C(=O)N([C@@H](C)CO)C[C@@H]2C)cc1`, the caspase activation was 0.187% (inactive).
As for `Cc1noc(C)c1S(=O)(=O)Nc1ccc2c(c1)CC(=O)N([C@@H](C)CO)C[C@H](C)[C@H](CN(C)C(=O)Nc1cccc3ccccc13)O2`, the figure is 0.254% (inactive); as for `O=C(CCCCCCC(=O)Nc1ccccc1O)N/N=C/c1ccc(CO)o1`, -0.255% (inactive); as for `COC(=O)CCCCCCC(=O)N/N=C/c1ccc2ccccc2c1O`, -1.41% (inactive).
As for `COc1ccc(NC(=O)N(C)C[C@H]2OCCCC[C@@H](C)Oc3ccc(NC(=O)NC4CCCCC4)cc3C(=O)N([C@@H](C)CO)C[C@H]2C)cc1`, the figure is 0.476% (inactive); as for `C[C@@H]1CN([C@@H](C)CO)C(=O)c2cc(NS(=O)(=O)c3cn(C)cn3)ccc2O[C@@H]1CN(C)Cc1ccc(C(=O)Nc2ccccc2N)cc1`, 0.311% (inactive); as for `C[C@H]1CN([C@@H](C)CO)C(=O)c2cc(NC(=O)C3CCCCC3)ccc2O[C@H]1CN(C)C(=O)Nc1ccccc1`, 0.892% (inactive).
As for `C[C@@H]1CCCCO[C@@H](CN(C)Cc2ccc(C(=O)O)cc2)[C@@H](C)CN([C@@H](C)CO)C(=O)c2cc(NC(=O)Nc3ccc(C(F)(F)F)cc3)ccc2O1`, the figure is 0.286% (inactive); as for `COc1ccc(NC(=O)Nc2ccc3c(c2)C(=O)N([C@@H](C)CO)C[C@@H](C)[C@@H](CN(C)Cc2ccncc2)OCCCC[C@@H](C)O3)cc1`, -1.58% (inactive); as for `C[C@@H]1CN([C@H](C)CO)C(=O)Cc2cc(NC(=O)CCC(F)(F)F)ccc2O[C@@H]1CN(C)Cc1ccncc1`, 0.918% (inactive).
For `COc1ccc(NC(=O)N(C)C[C@H]2OCCCC[C@@H](C)Oc3ccc(NC(=O)c4ccncc4)cc3C(=O)N([C@@H](C)CO)C[C@H]2C)cc1`, the caspase activation is -1.47% (inactive).
In the case of `COc1ccc(C(=O)Nc2cccc(-n3cc(C(=O)NO)nn3)c2)cc1`, the caspase activation is -0.373% (inactive).
Take `COc1ccc(S(=O)(=O)Nc2ccc3c(c2)C(=O)N([C@@H](C)CO)C[C@H](C)[C@H](CN(C)S(=O)(=O)c2ccc(F)cc2)OCCCC[C@@H](C)O3)cc1`: the caspase activation is 0.149% (inactive).
As to `C[C@H]1CN([C@@H](C)CO)C(=O)CCCn2cc(nn2)CO[C@@H]1CN(C)S(=O)(=O)c1cccc(C#N)c1`, the caspase activation is 0.238% (inactive).
As for `Cc1noc(C)c1S(=O)(=O)N(C)C[C@@H]1Oc2ccc(NC(=O)Cn3cnnn3)cc2CC(=O)N([C@@H](C)CO)C[C@H]1C`, the figure is -0.944% (inactive).
As for `C[C@@H]1CN([C@@H](C)CO)C(=O)Cc2cc(NC(=O)CCCCCC(=O)Nc3ccccc3N)ccc2O[C@@H]1CN(C)C(=O)NC1CCCCC1`, the figure is 0.875% (inactive); as for `C[C@H]1CN([C@@H](C)CO)C(=O)Cc2cc(NS(=O)(=O)c3ccccc3)ccc2O[C@H]1CN(C)Cc1ccc(C(=O)Nc2ccccc2N)cc1`, 0.839% (inactive); as for `COc1ccc(CN(C)C[C@H]2OCCCC[C@H](C)Oc3ccc(NC(=O)NC4CCCCC4)cc3C(=O)N([C@@H](C)CO)C[C@@H]2C)cc1`, 2.09% (inactive).
As for `CN(C)c1ccc(/C=N/NC(=O)c2cccc(C(=O)NO)c2)cc1`, the figure is -7.51% (inactive); as for `C[C@@H]1CN([C@@H](C)CO)C(=O)c2cc(NC(=O)Nc3ccc4c(c3)OCO4)ccc2O[C@@H](C)CCCCO[C@@H]1CN(C)S(=O)(=O)c1cccs1`, 0.598% (inactive); as for `COc1ccc(CN(C)C[C@H]2OCCCC[C@H](C)Oc3ccc(NC(=O)c4ccccc4)cc3C(=O)N([C@@H](C)CO)C[C@@H]2C)cc1`, 2.67% (inactive).
On to `O=C(NO)c1cccc(C(=O)N/N=C/c2cc(Br)c(O)c(Br)c2)c1`, for which the caspase activation is 0.169% (inactive).
On to `CC(C)NC(=O)N(C)C[C@H]1Oc2ccc(NC(=O)CCCCCC(=O)Nc3ccccc3N)cc2CC(=O)N([C@@H](C)CO)C[C@H]1C`, for which the caspase activation was 0.899% (inactive).
As to `Cc1noc(C)c1S(=O)(=O)N(C)C[C@H]1OCc2cn(nn2)CCCC(=O)N([C@H](C)CO)C[C@H]1C`, the caspase activation is -0.756% (inactive).
In the case of `C[C@H]1CCCCO[C@@H](CN(C)C(=O)Nc2ccccc2)[C@@H](C)CN([C@@H](C)CO)C(=O)c2cc(NC(=O)Nc3ccc(F)cc3)ccc2O1`, the caspase activation is -0.917% (inactive).
As for `Cc1ccc(S(=O)(=O)Nc2ccc3c(c2)C(=O)N([C@H](C)CO)C[C@H](C)[C@@H](CN(C)Cc2ccccc2)OCCCC[C@H](C)O3)cc1`, the figure is -0.556% (inactive).
As for `C[C@H](CO)N1C[C@H](C)[C@@H](CN(C)Cc2ccc(C(=O)O)cc2)Oc2ccc(NS(=O)(=O)c3cn(C)cn3)cc2CC1=O`, the figure is -0.273% (inactive); as for `C[C@@H]1CCCCO[C@@H](CN(C)C(=O)Nc2cccc3ccccc23)[C@H](C)CN([C@H](C)CO)C(=O)c2cc(NS(C)(=O)=O)ccc2O1`, -0.00967% (inactive); as for `Cc1noc(C)c1NC(=O)Nc1ccc2c(c1)C(=O)N([C@H](C)CO)C[C@@H](C)[C@@H](CN(C)Cc1ccncc1)OCCCC[C@H](C)O2`, -0.749% (inactive).
In the case of `C[C@@H]1CN([C@@H](C)CO)C(=O)c2cc(NC(=O)Cc3ccccc3)ccc2O[C@@H]1CN(C)CC1CCCCC1`, the caspase activation is 0.64% (inactive).
As for `Cc1noc(C)c1NC(=O)Nc1ccc2c(c1)C(=O)N([C@@H](C)CO)C[C@@H](C)[C@H](CN(C)C(=O)NC(C)C)O2`, the figure is 0.213% (inactive); as for `C[C@@H]1CN([C@H](C)CO)C(=O)c2cc(NC(=O)CCCCCC(=O)Nc3ccccc3N)ccc2O[C@H]1CN(C)Cc1ccncc1`, 0.61% (inactive).
As for `C[C@@H]1CCCCO[C@H](CN(C)CC2CC2)[C@@H](C)CN([C@H](C)CO)C(=O)c2cc(NC(=O)Nc3ccc(F)cc3)ccc2O1`, the figure is -0.194% (inactive).
For `COc1ccc(S(=O)(=O)N(C)C[C@@H]2Oc3c(NC(=O)NC(C)C)cccc3C(=O)N([C@@H](C)CO)C[C@@H]2C)cc1`, the caspase activation is -0.3% (inactive).
As for `O=C(CCCCC(=O)N/N=C/c1ccc(-n2ccnc2)cc1)NO`, the figure is 1.09% (inactive); as for `C[C@H](CO)N1C[C@H](C)[C@H](CN(C)C(=O)c2ccccc2)OCCCC[C@H](C)Oc2ccc(N(C)C)cc2C1=O`, -1.45% (inactive); as for `CC(C)NC(=O)Nc1ccc2c(c1)C(=O)N([C@H](C)CO)C[C@H](C)[C@@H](CN(C)S(=O)(=O)c1ccc(F)cc1)OCCCC[C@H](C)O2`, 1.08% (inactive).
As for `COc1ccc(S(=O)(=O)N(C)C[C@@H]2OCCCC[C@@H](C)Oc3ccc(NC(=O)c4ccccc4)cc3C(=O)N([C@@H](C)CO)C[C@H]2C)cc1`, the figure is 1.47% (inactive).
As for `C[C@@H]1CCCCO[C@H](CN(C)C(=O)Nc2ccc(C(F)(F)F)cc2)[C@@H](C)CN([C@@H](C)CO)C(=O)c2cc(NS(=O)(=O)c3cccs3)ccc2O1`, the figure is -0.547% (inactive); as for `CCOc1cccc(/C=N/NC(=O)CCCCCC(=O)Nc2ccccc2O)c1OCC`, -0.952% (inactive); as for `C[C@@H]1CN([C@@H](C)CO)C(=O)c2cc(NC(=O)Nc3ccc(C(F)(F)F)cc3)ccc2O[C@@H](C)CCCCO[C@H]1CN(C)C(=O)CCCN(C)C`, 0.263% (inactive).
As to `Cc1noc(C)c1NC(=O)N(C)C[C@@H]1Oc2ccc(NS(=O)(=O)c3ccc(F)cc3)cc2CC(=O)N([C@@H](C)CO)C[C@H]1C`, the caspase activation is -0.135% (inactive).
As for `COc1ccc(S(=O)(=O)Nc2ccc3c(c2)CC(=O)N([C@H](C)CO)C[C@H](C)[C@@H](CN(C)C(=O)NC(C)C)O3)cc1`, the figure is 0.0847% (inactive); as for `C[C@H](CO)N1C[C@H](C)[C@@H](CN(C)S(C)(=O)=O)OCCCC[C@H](C)Oc2ccc(NC(=O)Nc3ccc(C(F)(F)F)cc3)cc2C1=O`, -0.463% (inactive).
As for `C[C@H]1CCCCO[C@H](CN(C)S(C)(=O)=O)[C@@H](C)CN([C@@H](C)CO)C(=O)c2cc(NC(=O)C3CCCCC3)ccc2O1`, the figure is -0.127% (inactive); as for `C[C@@H]1CN([C@@H](C)CO)C(=O)c2cc(NC(=O)NC3CCCCC3)ccc2O[C@@H](C)CCCCO[C@H]1CN(C)Cc1ccccc1`, 1.95% (inactive).
As for `C[C@@H]1CCCCO[C@@H](CN(C)C(=O)Nc2cccc3ccccc23)[C@H](C)CN([C@H](C)CO)C(=O)c2cc(NC(=O)NC3CCCCC3)ccc2O1`, the figure is -0.528% (inactive); as for `COc1ccc(NC(=O)N(C)C[C@H]2OCCCC[C@H](C)Oc3ccc(NC(=O)c4ccncc4)cc3C(=O)N([C@H](C)CO)C[C@@H]2C)cc1`, -1.84% (inactive).
For `COc1ccc(S(=O)(=O)Nc2cccc3c2O[C@@H](CN(C)C(=O)NC(C)C)[C@H](C)CN([C@@H](C)CO)C3=O)cc1`, the caspase activation is 0.104% (inactive).
As for `COc1ccc(CN(C)C[C@H]2Oc3ccc(NS(=O)(=O)c4c(C)noc4C)cc3CC(=O)N([C@H](C)CO)C[C@H]2C)cc1`, the figure is -1.02% (inactive).

Source of the values: PubChem BioAssay AID2465 (Broad Institute, 2010).
